Experimental data: ChEMBL document CHEMBL3576834, “Antipodal crambescin A2 homologues from the marine sponge Pseudaxinella reticulata. Antifungal structure-activity relationships” (2015)
In brackets after ≈: the same amount, converted by molar mass.

Columns and labels:
[1] = tested on: Cryptococcus gattii; assay: Antifungal activity against Cryptococcus neoformans var. gattii after 48 hrs by microbroth dilution method; format: functional, Cryptococcus bacillisporus
Summary of the method: (§1)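 Microbroth dilution in Antibiotic Medium #3. Test agent in DMSO serially diluted 2-fold across 12 wells. Overnight yeast cultures diluted to OD 0.01−0.02 and added to the wells, final volume 200 μL. Incubated at 35 °C for 48 h, then growth read as OD at 600 nm.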

[2] = tested on: Candida albicans; assay: Antifungal activity against Candida albicans ATCC 14503 after 48 hrs by microbroth dilution method; format: functional; details: ATCC 14503, 48 h; summary of the method: as §1
[3] = tested on: Pichia kudriavzevii; assay: Antifungal activity against Candida krusei after 48 hrs by microbroth dilution method; format: functional; summary of the method: as §1
[4] = tested on: Staphylococcus aureus; assay: Antibacterial activity against Staphylococcus aureus at 80 ug by disk diffusion method; format: functional; details: read-out: IZ
[5] = tested on: Nakaseomyces glabratus; assay: Antifungal activity against Candida glabrata after 48 hrs by microbroth dilution method; format: functional; summary of the method: as §1

| SMILES | MIC50 [1] | MIC90 [1] | MIC50 [2] | MIC90 [2] | MIC50 [3] | MIC90 [3] | MIC50 [5] | MIC90 [5] | zone of inhibition at 80 µg/disc [4] |
| --- | --- | --- | --- | --- | --- | --- | --- | --- | --- |
| CCCCCCC[C@H]1NC(=N)N2CCCC2=C1C(=O)OCCCCNC(=N)N | 1.2 µM (≈ 0.471 µg/mL) | 2.3 µM (≈ 0.903 µg/mL) | 22 µM (≈ 8.64 µg/mL) | 32 µM (≈ 12.6 µg/mL) |  |  |  |  |  |
| CCCCC[C@H]1NC(=N)N2CCCC2=C1C(=O)OCCCCNC(=N)N | 2.5 µM (≈ 0.911 µg/mL) | 4.9 µM (≈ 1.79 µg/mL) | 39 µM (≈ 14.2 µg/mL) | 49 µM (≈ 17.9 µg/mL) | 34 µM (≈ 12.4 µg/mL) | 59 µM (≈ 21.5 µg/mL) | 17 µM (≈ 6.2 µg/mL) | 41 µM (≈ 14.9 µg/mL) | 8 mm |
| CCCCCCCCC[C@H]1NC(=N)N2CCCC2=C1C(=O)OCCCCNC(=N)N | 1.1 µM (≈ 0.463 µg/mL) | 2.6 µM (≈ 1.09 µg/mL) | 11 µM (≈ 4.63 µg/mL) | 22 µM (≈ 9.25 µg/mL) | 11 µM (≈ 4.63 µg/mL) | 24 µM (≈ 10.1 µg/mL) | 6.1 µM (≈ 2.57 µg/mL) | 27 µM (≈ 11.4 µg/mL) |  |

The next molecules have a lower MIC50 [1] than those just listed; values first:

| MIC50 [1] | MIC90 [1] | MIC50 [2] | MIC90 [2] | MIC50 [3] | MIC90 [3] | MIC50 [5] | MIC90 [5] | SMILES | zone of inhibition at 80 µg/disc [4] |
| --- | --- | --- | --- | --- | --- | --- | --- | --- | --- |
| 0.85 µM (≈ 0.346 µg/mL) | 2.2 µM (≈ 0.894 µg/mL) | 14 µM (≈ 5.69 µg/mL) | 26 µM (≈ 10.6 µg/mL) |  |  |  |  | CCCCCCCC[C@H]1NC(=N)N2CCCC2=C1C(=O)OCCCCNC(=N)N |  |
| 0.055 µM (≈ 0.0508 µg/mL) | 0.12 µM (≈ 0.111 µg/mL) | 0.037 µM (≈ 0.0342 µg/mL) | 0.29 µM (≈ 0.268 µg/mL) | 0.17 µM (≈ 0.157 µg/mL) | 0.23 µM (≈ 0.213 µg/mL) | 0.098 µM (≈ 0.0906 µg/mL) | 0.25 µM (≈ 0.231 µg/mL) | C[C@@H]1[C@H](O)[C@@H](C)/C=C/C=C/C=C/C=C/C=C/C=C/C=C/[C@H](O[C@@H]2O[C@H](C)[C@@H](O)[C@H](N)[C@@H]2O)C[C@@H]2O[C@](O)(C[C@@H](O)C[C@@H](O)[C@H](O)CC[C@@H](O)C[C@@H](O)CC(=O)O[C@H]1C)C[C@H](O)[C@H]2C(=O)O [AMPHOTERICIN B] |  |
